According to ChEMBL document CHEMBL1154986, “New anti-malarial phenylpropanoid conjugated iridoids from Morinda morindoides” (Bioorg Med Chem Lett, 2010):
pIC50: −log10 of the molar value. Converted amounts (≈) assume the structure as drawn.

Assays:
Plasmodium falciparum = assay: Antimalarial activity against cycloguanil-resistant Plasmodium falciparum CDC1 assessed as inhibition of ring stage parasitaemia after 48 hrs by Giemsa staining; type: functional, organism-based; conditions: CDC1, 48 h
In short: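 Sorbitol-synchronized ring-stage culture (0.5% parasitemia, 4% hematocrit type O human RBC) in RPMI 1640 with 10% heat-inactivated type O human serum, HEPES, glutamine, NaHCO3, hypoxanthine, gentamycin; 5% CO2/5% O2/90% N2, 37 °C. Samples from DMSO stock diluted in medium, 1% DMSO final; 48 h. Proliferation counted on Giemsa thin films, 10,000 erythrocytes per film, triplicate. Quinine as control.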

[1] = Cytotoxicity against human KB-3-1 cells at 150 uM after 72 hrs by MTT assay; type: cell-based; conditions: read-out: GI
[2] = Cytotoxicity against human KB-3-1 cells after 72 hrs by MTT assay; type: cell-based; conditions: KB 3-1, 72 h
In short: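 KB-3-1 cells grown in RPMI 1640 with 10% newborn calf serum, glutamine, kanamycin, 5% CO2, 37 °C. 1.0 × 10^4 cells per well, then sample added in medium containing 2% DMSO; 72 h at 37 °C. MTT (2 mg/mL in PBS) added afterwards; growth inhibition from absorbance at 540 nm. Mitomycin C as positive control.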

## C=C[C@H]1CN2CC[C@H]1C[C@H]2[C@H](O)c1ccnc2ccc(OC)cc12 [QUININE]
Plasmodium falciparum
  IC50: 0.04 µg/mL
  IC90: 0.09 µg/mL (≈ 0.277 µM)

## COC(=O)C1=CO[C@@H](O[C@@H]2O[C@H](CO)[C@@H](O)[C@H](O)[C@H]2O)[C@H]2[C@@H]1C=C[C@@]21C=C(C(=O)c2ccc(O)c(OC)c2)C(=O)O1 [DEHYDROMETHOXYGAERTNEROSIDE]
Plasmodium falciparum
  pIC50: 7.40
[1]
  inhibition at 72 h, 150 µM: 6.1%

## CO[C@@]12[C@H](COC(N)=O)C3=C(C(=O)C(C)=C(N)C3=O)N1C[C@@H]1N[C@@H]12 [MITOMYCIN]
[2]
  IC50: 0.1 µg/mL (≈ 0.299 µM)

## COC(=O)C1=CO[C@@H](O[C@@H]2O[C@H](CO)[C@@H](O)[C@H](O)[C@H]2O)[C@H]2[C@@H]1C=C[C@@]21C=C([C@H](O)c2ccc(O)c(OC)c2)C(=O)O1
Plasmodium falciparum
  pIC50: 4.66
[1]
  inhibition at 72 h, 150 µM: 13.1%

## COC(=O)C1=CO[C@@H](O[C@@H]2O[C@H](COC(C)=O)[C@@H](O)[C@H](O)[C@H]2O)[C@H]2[C@@H]1C=C[C@@]21C=C([C@H](O)c2ccc(O)c(OC)c2)C(=O)O1
Plasmodium falciparum
  pIC50: 7.00
[1]
  inhibition at 72 h, 150 µM: 9.3%

## COC(=O)C1=CO[C@@H](O[C@@H]2O[C@H](COC(C)=O)[C@@H](O)[C@H](O)[C@H]2O)[C@H]2[C@@H]1C=C[C@@]21C=C([C@H](O)c2ccc(O)cc2)C(=O)O1
Plasmodium falciparum
  pIC50: 5.39
[1]
  inhibition at 72 h, 150 µM: 4.3%

## COC(=O)C1=CO[C@@H](O[C@@H]2O[C@H](CO)[C@@H](O)[C@H](O)[C@H]2O)[C@H]2[C@@H]1C=C[C@@]21C=C([C@H](O)c2ccc(O)cc2)C(=O)O1
Plasmodium falciparum
  pIC50: 6.10
[1]
  inhibition at 72 h, 150 µM: 13.4%
